In brackets after ≈: the same amount, converted by molar mass.
Tests used:
Assay type in all cases: functional
Pseudomonas aeruginosa [1] = experiment: In vitro antibacterial activity against Pseudomonas aeruginosa IFO 3445
How it was run: (§1)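 Two-fold agar dilution MIC on Mueller-Hinton agar (pH 7.4), following the Japan Society of Chemotherapy MIC Committee method. Inoculum was about 10⁶ CFU, and growth was read after 20 h at 37 °C. MIC is reported in µg/mL.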

Pseudomonas aeruginosa [2] = experiment: In vitro antibacterial activity against Pseudomonas aeruginosa 12; how it was run: as §1
Staphylococcus aureus [3] = experiment: In vitro antibacterial activity against Staphylococcus aureus 50774; how it was run: as §1
Serratia marcescens [4] = experiment: In vitro antibacterial activity against Serratia marcescence S-9; how it was run: as §1
Streptococcus pyogenes = experiment: In vitro antibacterial activity against Streptococcus pyogenes A65; how it was run: as §1
Mus musculus [5] = species on record: Mus musculus; experiment: Oral efficacy against Pseudomonas aeruginosa 12 on Systemic Infections in Mice
How it was run: (§2)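 Groups of at least 10 male Std-ddY mice (20 ± 2 g) were infected ip, with S. pyogenes A65 at 3×10^7 cells or P. aeruginosa 12 at 4×10^3 cells. Compounds were suspended in 0.2% sodium carboxymethylcellulose and given orally at 0 and 6 h postinfection. The result is reported as ED50 in mg/kg.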

Moraxella bovis = experiment: In vitro antibacterial activity against glucose nonfermenter Moraxella bovis P-7101; how it was run: as §1
Escherichia coli [6] = experiment: In vitro antibacterial activity against Escherichia coli NIHJ JC-2; how it was run: as §1
Escherichia coli [7] = experiment: In vitro antibacterial activity against Escherichia coli P-5101; how it was run: as §1
Staphylococcus aureus [8] = experiment: In vitro antibacterial activity against Staphylococcus aureus 209P JC-1; how it was run: as §1
[9] = test system: Staphylococcus epidermidis; experiment: In vitro antibacterial activity against Streptococcus epidermis 8; how it was run: as §1
Mus musculus [10] = species on record: Mus musculus; experiment: Oral efficacy against Streptococcus pyogenes A65 on Systemic Infections in Mice; how it was run: as §2
Enterobacter cloacae = experiment: In vitro antibacterial activity against Enterobacter cloacae 963
Enterococcus faecalis = experiment: In vitro antibacterial activity against Streptococcus faecalis 2473; how it was run: as §1
Klebsiella pneumoniae = experiment: In vitro antibacterial activity against Klebsiella pneumoniae 13; how it was run: as §1
Serratia marcescens [11] = experiment: In vitro antibacterial activity against Serratia marcescene S-9; how it was run: as §1

Structure (SMILES) | MIC (Pseudomonas aeruginosa [1]) [µg/mL] | MIC (Pseudomonas aeruginosa [2]) [µg/mL] | MIC (Staphylococcus aureus [3]) [µg/mL] | MIC (Serratia marcescens [4]) [µg/mL] | MIC (Streptococcus pyogenes) [µg/mL] | MIC (Moraxella bovis) [µg/mL] | MIC (Escherichia coli [6]) [µg/mL] | MIC (Escherichia coli [7]) [µg/mL] | MIC (Staphylococcus aureus [8]) [µg/mL] | MIC [9] [µg/mL] | MIC (Enterobacter cloacae) [µg/mL] | MIC (Enterococcus faecalis) [µg/mL] | MIC (Klebsiella pneumoniae) [µg/mL] | MIC (Serratia marcescens [11]) [µg/mL] | ED50 (Mus musculus [5]) [mg/kg] | ED50 (Mus musculus [10]) [mg/kg]
C[C@@H]1CN(c2c(F)c(N)c3c(=O)c(C(=O)O)cn(C4CC4)c3c2F)C[C@@H](C)N1 (relative stereo) | 0.78 (≈ 1.99 µM) | 0.78 (≈ 1.99 µM) | 0.025 (≈ 0.0637 µM) | 0.39 (≈ 0.994 µM) | 0.39 (≈ 0.994 µM) | 0.78 (≈ 1.99 µM) | 0.0125 (≈ 0.0319 µM) | 0.0125 (≈ 0.0319 µM) | 0.025 (≈ 0.0637 µM) | 0.0125 (≈ 0.0319 µM) | 0.1 (≈ 0.255 µM) | 0.39 (≈ 0.994 µM) | 0.1 (≈ 0.255 µM) | – | 6.33 | 7.38
CC1CN(c2c(F)c(F)c3c(=O)c(C(=O)O)cn(C4CC4)c3c2F)CCN1 (stereo not given) | 0.78 (≈ 2.05 µM) | 0.78 (≈ 2.05 µM) | 0.2 (≈ 0.524 µM) | – | 1.56 (≈ 4.09 µM) | 1.56 (≈ 4.09 µM) | 0.0125 (≈ 0.0328 µM) | 0.0063 (≈ 0.0165 µM) | 0.2 (≈ 0.524 µM) | 0.2 (≈ 0.524 µM) | 0.025 (≈ 0.0656 µM) | 3.13 (≈ 8.21 µM) | 0.05 (≈ 0.131 µM) | 0.2 (≈ 0.524 µM) | 2.46 | 17.3
CC1CN(c2c(F)c(O)c3c(=O)c(C(=O)O)cn(C4CC4)c3c2F)CCN1 (stereo not given) | 0.78 (≈ 2.06 µM) | 0.78 (≈ 2.06 µM) | 0.2 (≈ 0.527 µM) | 0.1 (≈ 0.264 µM) | 0.78 (≈ 2.06 µM) | 1.56 (≈ 4.11 µM) | 0.025 (≈ 0.0659 µM) | 0.025 (≈ 0.0659 µM) | 0.2 (≈ 0.527 µM) | 0.1 (≈ 0.264 µM) | 0.05 (≈ 0.132 µM) | 1.56 (≈ 4.11 µM) | 0.1 (≈ 0.264 µM) | – | 5.97 | 12.5

The remaining compounds from weak to strong by MIC (Pseudomonas aeruginosa [1]), led by results:

MIC (Pseudomonas aeruginosa [1]) [µg/mL] | MIC (Pseudomonas aeruginosa [2]) [µg/mL] | MIC (Staphylococcus aureus [3]) [µg/mL] | MIC (Serratia marcescens [4]) [µg/mL] | MIC (Streptococcus pyogenes) [µg/mL] | MIC (Moraxella bovis) [µg/mL] | MIC (Escherichia coli [6]) [µg/mL] | MIC (Escherichia coli [7]) [µg/mL] | MIC (Staphylococcus aureus [8]) [µg/mL] | MIC [9] [µg/mL] | MIC (Enterobacter cloacae) [µg/mL] | MIC (Enterococcus faecalis) [µg/mL] | MIC (Klebsiella pneumoniae) [µg/mL] | MIC (Serratia marcescens [11]) [µg/mL] | Structure (SMILES) | ED50 (Mus musculus [5]) [mg/kg] | ED50 (Mus musculus [10]) [mg/kg]
0.39 (≈ 0.994 µM) | 0.39 (≈ 0.994 µM) | 0.05 (≈ 0.127 µM) | 0.2 (≈ 0.51 µM) | 0.39 (≈ 0.994 µM) | 0.39 (≈ 0.994 µM) | 0.0125 (≈ 0.0319 µM) | 0.0125 (≈ 0.0319 µM) | 0.05 (≈ 0.127 µM) | 0.05 (≈ 0.127 µM) | 0.05 (≈ 0.127 µM) | 0.78 (≈ 1.99 µM) | 0.05 (≈ 0.127 µM) | – | C[C@@H]1CN(c2c(F)c(N)c3c(=O)c(C(=O)O)cn(C4CC4)c3c2F)C[C@H](C)N1 [SPARFLOXACIN] | 1.57 | 3.36
0.39 (≈ 0.984 µM) | 0.2 (≈ 0.505 µM) | 0.0125 (≈ 0.0315 µM) | 0.1 (≈ 0.252 µM) | 0.2 (≈ 0.505 µM) | 0.39 (≈ 0.984 µM) | 0.0063 (≈ 0.0159 µM) | 0.0063 (≈ 0.0159 µM) | 0.025 (≈ 0.0631 µM) | 0.0125 (≈ 0.0315 µM) | 0.025 (≈ 0.0631 µM) | 0.39 (≈ 0.984 µM) | 0.025 (≈ 0.0631 µM) | – | Nc1c(F)c(N2CCNC(CF)C2)c(F)c2c1c(=O)c(C(=O)O)cn2C1CC1 (stereo not given) | 7.02 | 17.4
0.2 (≈ 0.529 µM) | 0.2 (≈ 0.529 µM) | 0.025 (≈ 0.0661 µM) | 0.05 (≈ 0.132 µM) | 0.39 (≈ 1.03 µM) | 0.39 (≈ 1.03 µM) | 0.006 (≈ 0.0159 µM) | 0.0063 (≈ 0.0166 µM) | 0.025 (≈ 0.0661 µM) | 0.025 (≈ 0.0661 µM) | 0.025 (≈ 0.0661 µM) | 0.39 (≈ 1.03 µM) | 0.0125 (≈ 0.033 µM) | – | CC1CN(c2c(F)c(N)c3c(=O)c(C(=O)O)cn(C4CC4)c3c2F)CCN1 (stereo not given) | 1.11 | 6.54

Reference: ChEMBL document CHEMBL1124792, “Synthesis and structure-activity relationships of 5-substituted 6,8-difluoroquinolones, including sparfloxacin, a new quinolone antibacterial agent with improved potency” (1990)
